Results: ChEMBL document CHEMBL2029200, “Discovery of a novel melanin concentrating hormone receptor 1 (MCHR1) antagonist with reduced hERG inhibition” (Bioorg Med Chem Lett, 2012)
Activity calls are given as the source filed them. The calls are words filed in the database; no cut-off is given here.

Key:
[1] = biological target: T1, Melanin-concentrating hormone receptor 1 (Homo sapiens, UniProt Q99705); experiment: Displacement of [125I]-MCH from MCHR1 after 2 hrs by scintillation counting
Method in brief: (§1)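 Competition binding on MCHR1 membrane preparation with 125I-MCH tracer. Compound diluted in 50 mM Tris pH 7.4, 10 mM MgCl2, 2.5 mM EDTA, 0.2% BSA. Incubation 2 h at 37 °C with shaking. Bound and free ligand separated by vacuum filtration through BSA-pretreated filter plates. Filters washed 4 times in Hepes/NaCl/BSA buffer, then counted by scintillation.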

[2] = biological target: T2, Voltage-gated inwardly rectifying potassium channel KCNH2 (Homo sapiens, UniProt Q12809); experiment: Inhibition of human Erg expressed in HEK293 cells assessed as rubidium efflux after 4 hrs by atomic absorbance spectrometric analysis
T2 sequence (Q12809 whole entry): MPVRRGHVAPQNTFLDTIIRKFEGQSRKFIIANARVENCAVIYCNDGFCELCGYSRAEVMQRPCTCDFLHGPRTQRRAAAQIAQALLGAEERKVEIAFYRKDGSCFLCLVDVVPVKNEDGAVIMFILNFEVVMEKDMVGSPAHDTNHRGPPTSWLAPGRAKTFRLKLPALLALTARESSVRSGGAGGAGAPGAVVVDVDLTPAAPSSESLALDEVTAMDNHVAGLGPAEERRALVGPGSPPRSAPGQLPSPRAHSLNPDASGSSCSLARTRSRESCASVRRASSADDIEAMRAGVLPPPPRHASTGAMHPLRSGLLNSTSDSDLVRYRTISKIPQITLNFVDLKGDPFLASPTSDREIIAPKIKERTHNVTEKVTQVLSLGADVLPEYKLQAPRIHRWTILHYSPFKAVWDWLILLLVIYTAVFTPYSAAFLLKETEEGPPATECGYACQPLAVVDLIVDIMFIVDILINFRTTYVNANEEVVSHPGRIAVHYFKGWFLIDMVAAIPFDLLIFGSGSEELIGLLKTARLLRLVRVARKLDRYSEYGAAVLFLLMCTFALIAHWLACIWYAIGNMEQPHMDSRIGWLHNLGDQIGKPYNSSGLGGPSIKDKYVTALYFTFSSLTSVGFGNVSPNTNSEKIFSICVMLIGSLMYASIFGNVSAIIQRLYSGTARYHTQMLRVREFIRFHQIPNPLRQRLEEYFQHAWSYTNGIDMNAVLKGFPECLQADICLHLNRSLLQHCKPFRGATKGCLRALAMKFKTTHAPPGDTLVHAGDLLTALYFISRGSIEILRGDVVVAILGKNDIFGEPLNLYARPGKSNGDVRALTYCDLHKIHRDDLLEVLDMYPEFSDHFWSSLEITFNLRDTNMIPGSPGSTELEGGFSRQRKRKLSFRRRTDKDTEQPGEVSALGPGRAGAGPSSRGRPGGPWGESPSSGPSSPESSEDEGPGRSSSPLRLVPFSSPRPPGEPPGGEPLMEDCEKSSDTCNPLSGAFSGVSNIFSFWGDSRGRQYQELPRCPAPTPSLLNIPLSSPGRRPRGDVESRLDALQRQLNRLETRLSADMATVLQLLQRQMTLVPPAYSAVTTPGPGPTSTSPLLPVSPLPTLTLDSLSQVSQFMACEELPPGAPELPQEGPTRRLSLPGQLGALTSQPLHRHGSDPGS

[3] = biological target: T2, Voltage-gated inwardly rectifying potassium channel KCNH2; experiment: Binding affinity to human Erg
[4] = Oral bioavailability in mouse at 3 mg/kg; type: ADME, organism-based; settings: in vivo
Method in brief: (§2)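 Pharmacokinetics determined after IV dosing at 0.5 mg/kg and oral dosing at 3 mg/kg.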

Mu-type opioid receptor = Mu-type opioid receptor (Homo sapiens, UniProt P35372); experiment: Binding affinity to opioid mu receptor
Sequence of Mu-type opioid receptor (P35372 whole entry): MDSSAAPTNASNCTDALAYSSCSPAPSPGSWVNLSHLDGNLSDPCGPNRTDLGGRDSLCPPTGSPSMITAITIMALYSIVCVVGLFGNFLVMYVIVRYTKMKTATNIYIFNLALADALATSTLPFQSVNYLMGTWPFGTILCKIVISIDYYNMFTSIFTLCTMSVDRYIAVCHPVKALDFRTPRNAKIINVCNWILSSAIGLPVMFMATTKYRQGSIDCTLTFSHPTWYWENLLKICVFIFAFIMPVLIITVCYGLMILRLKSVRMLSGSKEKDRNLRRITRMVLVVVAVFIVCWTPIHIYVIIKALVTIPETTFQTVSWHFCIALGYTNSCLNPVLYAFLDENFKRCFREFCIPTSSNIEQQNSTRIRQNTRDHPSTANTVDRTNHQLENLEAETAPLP

[5] = biological target: Melanin-concentrating hormone receptor 1 (Macaca mulatta, UniProt Q8MJ89); experiment: Antagonist activity at rhesus monkey MCHR1 assessed inhibition of MCH-mediated intracellular Ca2+ calcium mobilization; type: functional, cell-based
Sequence of Melanin-concentrating hormone receptor 1 (Macaca mulatta, UniProt Q8MJ89) (Q8MJ89 whole entry): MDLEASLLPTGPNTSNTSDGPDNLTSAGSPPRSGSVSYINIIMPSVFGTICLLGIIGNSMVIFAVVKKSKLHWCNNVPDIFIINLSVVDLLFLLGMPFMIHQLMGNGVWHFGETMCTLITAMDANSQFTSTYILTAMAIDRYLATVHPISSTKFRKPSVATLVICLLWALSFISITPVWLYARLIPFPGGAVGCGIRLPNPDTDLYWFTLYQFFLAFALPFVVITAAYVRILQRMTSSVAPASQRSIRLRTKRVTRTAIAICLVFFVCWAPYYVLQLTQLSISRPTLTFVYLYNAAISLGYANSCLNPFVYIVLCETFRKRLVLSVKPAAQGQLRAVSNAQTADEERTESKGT
Method in brief: (§3)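 MCH-evoked intracellular Ca2+ mobilization read by aequorin luminescence in cells. Antagonism measured as blockade of the MCH response.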

[6] = biological target: Alpha-2C adrenergic receptor (Homo sapiens, UniProt P18825); experiment: Binding affinity to adrenergic alpha2C receptor
[7] = Mean residence time in rat at 3 mg/kg, po; type: ADME, organism-based; parameters: dose 3 mg/kg, route oral; settings: in vivo; method in brief: as §2
[8] = biological target: Sodium-dependent serotonin transporter (Homo sapiens, UniProt P31645); experiment: Binding affinity to serotonin transporter
Sequence of Sodium-dependent serotonin transporter (P31645 whole entry): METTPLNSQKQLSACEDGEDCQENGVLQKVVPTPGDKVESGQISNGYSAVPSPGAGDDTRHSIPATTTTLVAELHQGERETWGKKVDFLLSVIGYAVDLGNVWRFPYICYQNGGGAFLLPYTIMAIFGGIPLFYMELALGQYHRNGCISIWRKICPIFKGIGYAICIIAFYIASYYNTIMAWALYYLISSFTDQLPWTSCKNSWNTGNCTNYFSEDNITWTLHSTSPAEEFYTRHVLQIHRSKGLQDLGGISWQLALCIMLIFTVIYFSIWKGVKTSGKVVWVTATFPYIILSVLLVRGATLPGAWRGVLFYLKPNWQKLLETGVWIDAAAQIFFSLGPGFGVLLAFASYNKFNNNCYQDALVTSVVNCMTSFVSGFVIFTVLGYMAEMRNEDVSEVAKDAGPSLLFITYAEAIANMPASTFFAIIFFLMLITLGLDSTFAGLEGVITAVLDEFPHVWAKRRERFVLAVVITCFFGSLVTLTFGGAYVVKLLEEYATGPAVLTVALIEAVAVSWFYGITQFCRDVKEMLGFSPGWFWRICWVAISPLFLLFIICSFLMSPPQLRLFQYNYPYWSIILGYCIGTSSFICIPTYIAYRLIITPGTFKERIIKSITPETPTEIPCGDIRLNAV

[9] = biological target: Muscarinic acetylcholine receptor M3 (Homo sapiens, UniProt P20309); experiment: Binding affinity to muscarinic M3 receptor
[10] = Plasma concentration in iv dosed rhesus monkey after 45 mins; type: ADME, organism-based, Macaca mulatta
Method in brief: (§4)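 Anesthetized rhesus monkeys received an IV bolus followed by a 45 min IV infusion. QTc recorded throughout.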

[11] = biological target: Alpha-2A adrenergic receptor (Homo sapiens, UniProt P08913); experiment: Binding affinity to adrenergic alpha2A receptor
[12] = biological target: 5-hydroxytryptamine receptor 2A (Homo sapiens, UniProt P28223); experiment: Binding affinity to serotonin 5HT2A receptor
[13] = Ratio of drug uptake in CSF to plasma of rat at 10 mg/kg, po; type: ADME, organism-based; parameters: dose 10 mg/kg, route oral; settings: CSF and plasma
[14] = Oral bioavailability in cynomolgus monkey at 3 mg/kg; type: ADME, organism-based, Macaca fascicularis; settings: in vivo; method in brief: as §2
[15] = Ratio of drug uptake in blood to plasma of rat at 10 mg/kg, po; type: ADME, organism-based; parameters: dose 10 mg/kg, route oral; settings: blood and plasma
Method in brief: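 Single 10 mg/kg oral dose. Drug concentration in whole blood was divided by the plasma concentration to give the [blood]/[plasma] ratio. Brain/plasma and CSF/plasma ratios were obtained after the same dose.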

[16] = Volume of distribution at steady state in cynomolgus monkey at 0.5 mg/kg, iv; type: ADME, organism-based, Macaca fascicularis; parameters: dose 0.5 mg/kg, route intravenous; settings: in vivo, read-out: Vdss; method in brief: as §2
[17] = biological target: Melanin-concentrating hormone receptor 1 (Mus musculus, UniProt Q8JZL2); experiment: Antagonist activity at mouse MCHR1 assessed inhibition of MCH-mediated intracellular Ca2+ calcium mobilization; type: functional, cell-based; method in brief: as §3
Sequence of Melanin-concentrating hormone receptor 1 (Mus musculus, UniProt Q8JZL2) (Q8JZL2 whole entry): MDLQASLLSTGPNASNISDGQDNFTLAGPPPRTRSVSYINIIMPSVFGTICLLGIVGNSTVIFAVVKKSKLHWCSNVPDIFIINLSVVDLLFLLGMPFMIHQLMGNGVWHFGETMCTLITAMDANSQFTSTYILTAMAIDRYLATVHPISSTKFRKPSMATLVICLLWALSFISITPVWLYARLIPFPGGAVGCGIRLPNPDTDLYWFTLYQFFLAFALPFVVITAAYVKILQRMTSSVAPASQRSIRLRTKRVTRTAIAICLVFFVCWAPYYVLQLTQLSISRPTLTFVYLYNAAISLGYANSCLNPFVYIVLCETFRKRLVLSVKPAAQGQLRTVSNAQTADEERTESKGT

Canis familiaris [18] = experiment: Cardiotoxicity in dog assessed as QT prolongation at 300 mg/kg, po; type: toxicity, organism-based, Canis lupus familiaris; parameters: dose 300 mg/kg, route oral; settings: in vivo
Method in brief: (§5)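 Dogs dosed orally at 300 mg/kg in a 4 h study. QTc monitored throughout; plasma Cmax determined.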

[19] = Mean residence time in cynomolgus monkey at 3 mg/kg, po; type: ADME, organism-based, Macaca fascicularis; parameters: dose 3 mg/kg, route oral; settings: in vivo; method in brief: as §2
[20] = Mean residence time in mouse at 3 mg/kg, po; type: ADME, organism-based; parameters: dose 3 mg/kg, route oral; settings: in vivo; method in brief: as §2
[21] = Volume of distribution at steady state in rat at 0.5 mg/kg, iv; type: ADME, organism-based; parameters: dose 0.5 mg/kg, route intravenous; settings: in vivo, read-out: Vdss; method in brief: as §2
[22] = Cmax in dog at 300 mg/kg, po; type: ADME, organism-based, Canis lupus familiaris; parameters: dose 300 mg/kg, route oral; settings: in vivo; method in brief: as §5
[23] = biological target: Sodium-dependent noradrenaline transporter (Homo sapiens, UniProt P23975); experiment: Binding affinity to norepinephrine transporter
Sequence of Sodium-dependent noradrenaline transporter (P23975 whole entry): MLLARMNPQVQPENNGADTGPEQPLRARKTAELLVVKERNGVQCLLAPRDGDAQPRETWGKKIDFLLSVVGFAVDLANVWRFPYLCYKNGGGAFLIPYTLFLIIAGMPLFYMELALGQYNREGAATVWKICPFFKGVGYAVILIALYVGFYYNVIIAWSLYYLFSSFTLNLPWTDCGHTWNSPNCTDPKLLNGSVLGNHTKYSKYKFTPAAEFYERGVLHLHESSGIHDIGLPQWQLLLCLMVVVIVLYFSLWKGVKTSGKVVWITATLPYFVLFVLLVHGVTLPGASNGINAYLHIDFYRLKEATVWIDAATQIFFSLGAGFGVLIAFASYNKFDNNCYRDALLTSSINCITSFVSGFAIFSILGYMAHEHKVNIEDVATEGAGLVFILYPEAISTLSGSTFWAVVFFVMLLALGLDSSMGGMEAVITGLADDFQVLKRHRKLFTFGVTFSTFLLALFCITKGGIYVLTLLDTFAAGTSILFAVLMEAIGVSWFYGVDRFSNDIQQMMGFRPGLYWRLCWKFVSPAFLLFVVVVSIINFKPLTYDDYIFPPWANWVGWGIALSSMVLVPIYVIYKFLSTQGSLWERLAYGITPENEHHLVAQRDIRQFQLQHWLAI

[24] = Clearance in beagle dog at 0.5 mg/kg, iv; type: ADME, organism-based, Canis lupus familiaris; parameters: dose 0.5 mg/kg, route intravenous; settings: in vivo; method in brief: as §2
[25] = Volume of distribution at steady state in mouse at 0.5 mg/kg, iv; type: ADME, organism-based; parameters: dose 0.5 mg/kg, route intravenous; settings: in vivo, read-out: Vdss; method in brief: as §2
[26] = Oral bioavailability in beagle dog at 3 mg/kg; type: ADME, organism-based, Canis lupus familiaris; settings: in vivo; method in brief: as §2
[27] = Mean residence time in beagle dog at 3 mg/kg, po; type: ADME, organism-based, Canis lupus familiaris; parameters: dose 3 mg/kg, route oral; settings: in vivo; method in brief: as §2
Rhesus monkey = experiment: Cardiotoxicity in rhesus monkey assessed as QT prolongation administered as bolus dose; type: toxicity, organism-based, Macaca mulatta; settings: in vivo; method in brief: as §4
[28] = biological target: T1, Melanin-concentrating hormone receptor 1; experiment: Binding affinity to human MCHR1; method in brief: as §1
[29] = biological target: Melanin-concentrating hormone receptor 2 (Homo sapiens, UniProt Q969V1); experiment: Antagonist activity at human MCHR2 assessed inhibition of MCH-mediated intracellular Ca2+ calcium mobilization; type: functional, cell-based; method in brief: as §3
Sequence of Melanin-concentrating hormone receptor 2 (Q969V1 whole entry): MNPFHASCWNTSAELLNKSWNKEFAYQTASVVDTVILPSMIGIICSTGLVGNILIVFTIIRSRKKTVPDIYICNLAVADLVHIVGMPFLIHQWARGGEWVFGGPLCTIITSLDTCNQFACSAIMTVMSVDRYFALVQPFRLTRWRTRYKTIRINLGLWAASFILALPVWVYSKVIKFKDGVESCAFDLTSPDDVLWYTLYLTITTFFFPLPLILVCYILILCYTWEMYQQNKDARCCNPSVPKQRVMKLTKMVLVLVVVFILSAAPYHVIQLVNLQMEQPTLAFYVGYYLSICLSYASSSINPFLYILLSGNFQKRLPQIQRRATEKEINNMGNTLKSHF

[30] = biological target: T1, Melanin-concentrating hormone receptor 1; experiment: Antagonist activity at human MCHR1 assessed inhibition of MCH-mediated intracellular Ca2+ calcium mobilization by aequorin assay; type: functional, cell-based; method in brief: as §3
[31] = biological target: Muscarinic acetylcholine receptor M2 (Homo sapiens, UniProt P08172); experiment: Binding affinity to muscarinic M2 receptor
D(1A) dopamine receptor = D(1A) dopamine receptor (Homo sapiens, UniProt P21728); experiment: Binding affinity to dopamine D1 receptor
Canis familiaris [32] = experiment: Cardiotoxicity in dog assessed as QT prolongation at 100 mg/kg, po BID for 28 days; type: toxicity, organism-based, Canis lupus familiaris; parameters: dose 100 mg/kg, route oral; settings: in vivo, 672 h
[33] = Clearance in mouse at 0.5 mg/kg, iv; type: ADME, organism-based; parameters: dose 0.5 mg/kg, route intravenous; settings: in vivo; method in brief: as §2
[34] = biological target: Melanin-concentrating hormone receptor 1 (Rattus norvegicus, UniProt P97639); experiment: Antagonist activity at rat MCHR1 assessed inhibition of MCH-mediated intracellular Ca2+ calcium mobilization; type: functional, cell-based; method in brief: as §3
Sequence of Melanin-concentrating hormone receptor 1 (Rattus norvegicus, UniProt P97639) (P97639 whole entry): as the sequence (Q8JZL2 whole entry) above, with A5T, F24L, A27P, P29S, R34G, A138T counted along it

[35] = Clearance in rat at 0.5 mg/kg, iv; type: ADME, organism-based; parameters: dose 0.5 mg/kg, route intravenous; settings: in vivo; method in brief: as §2
[36] = Volume of distribution at steady state in beagle dog at 0.5 mg/kg, iv; type: ADME, organism-based, Canis lupus familiaris; parameters: dose 0.5 mg/kg, route intravenous; settings: in vivo, read-out: Vdss; method in brief: as §2
[37] = biological target: T3, 5-hydroxytryptamine receptor 2C (Homo sapiens, UniProt P28335); experiment: Binding affinity to serotonin 5HT2C receptor
T3 sequence (P28335 whole entry): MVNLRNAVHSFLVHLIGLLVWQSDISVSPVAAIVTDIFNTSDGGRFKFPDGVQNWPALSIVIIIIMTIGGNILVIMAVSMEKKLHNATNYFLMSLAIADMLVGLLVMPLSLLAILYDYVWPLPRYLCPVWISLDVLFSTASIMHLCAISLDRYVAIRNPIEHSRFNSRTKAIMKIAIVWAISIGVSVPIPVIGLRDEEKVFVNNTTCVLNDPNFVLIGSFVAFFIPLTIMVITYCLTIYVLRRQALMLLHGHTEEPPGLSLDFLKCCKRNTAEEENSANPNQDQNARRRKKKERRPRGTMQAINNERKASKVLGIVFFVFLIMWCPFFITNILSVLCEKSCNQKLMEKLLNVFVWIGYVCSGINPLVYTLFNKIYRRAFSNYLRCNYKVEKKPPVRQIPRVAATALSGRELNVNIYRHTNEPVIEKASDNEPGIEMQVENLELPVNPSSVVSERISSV

[38] = Clearance in cynomolgus monkey at 0.5 mg/kg, iv; type: ADME, organism-based, Macaca fascicularis; parameters: dose 0.5 mg/kg, route intravenous; settings: in vivo; method in brief: as §2
D(2) dopamine receptor = D(2) dopamine receptor (Homo sapiens, UniProt P14416); experiment: Binding affinity to dopamine D2 receptor
Cynomolgus monkey = experiment: Cardiotoxicity in cynomolgus monkey assessed as QT prolongation at 30 mg/kg, po; type: toxicity, organism-based, Macaca fascicularis; parameters: dose 30 mg/kg, route oral; settings: in vivo
Method in brief: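 Cynomolgus monkeys (n = 3) given a single 30 mg/kg oral dose; QTc monitored.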

[39] = Ratio of drug uptake in brain to plasma of rat at 10 mg/kg, po; type: ADME, organism-based; parameters: dose 10 mg/kg, route oral; settings: brain and plasma, read-out: BPR
[40] = biological target: T3, 5-hydroxytryptamine receptor 2C; experiment: Antagonist activity at serotonin 5HT2C receptor assessed as blockage of intracellular calcium mobilization; type: functional, cell-based
[41] = Oral bioavailability in rat at 3 mg/kg; type: ADME, organism-based; settings: in vivo; method in brief: as §2
[42] = biological target: 5-hydroxytryptamine receptor 1A (Homo sapiens, UniProt P08908); experiment: Binding affinity to serotonin 5HT1A receptor
Sequence of 5-hydroxytryptamine receptor 1A (P08908 whole entry): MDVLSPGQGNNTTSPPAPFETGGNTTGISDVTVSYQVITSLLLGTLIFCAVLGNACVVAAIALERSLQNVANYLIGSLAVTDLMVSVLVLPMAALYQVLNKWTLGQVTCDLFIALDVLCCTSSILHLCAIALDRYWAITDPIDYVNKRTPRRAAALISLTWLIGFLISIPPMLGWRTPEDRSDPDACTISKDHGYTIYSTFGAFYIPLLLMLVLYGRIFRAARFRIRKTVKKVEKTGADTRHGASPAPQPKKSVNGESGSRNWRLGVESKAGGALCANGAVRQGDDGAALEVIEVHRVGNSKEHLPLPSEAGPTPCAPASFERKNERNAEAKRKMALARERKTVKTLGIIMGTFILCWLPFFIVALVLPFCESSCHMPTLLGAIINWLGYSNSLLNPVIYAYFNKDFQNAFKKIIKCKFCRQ

Mus musculus = experiment: Antiobesity activity in high fat diet-fed C57BL/6 mouse assessed as reduction in body weight at 3 mg/kg, po daily measured up to day 137 relative to control; type: functional, organism-based; parameters: dose 3 mg/kg

T1 sequence (Q99705 whole entry): as the sequence (Q8MJ89 whole entry) above, with T14A, S33T, V36I, M60T counted along it

C[C@H]1c2c([nH]c3ccc(C(F)(F)F)cc23)C[C@H]2CCN(CCCC3(C(=O)O)CCOCC3)C[C@@H]21
IC50 [1]: 40 nM | IC50 [2]: 300 nM

N=C(c1ccc(C(=O)Nc2ccc(Cl)cc2C(=O)Nc2ccc(Cl)cn2)cc1)N1CCCC(C(=O)O)C1 (stereo not given)
Ki [3]: > 10000 nM

C[C@H]1c2c([nH]c3ccc(C(F)(F)F)cc23)C[C@H]2CCN(CCC3(C(=O)O)CCCCC3)C[C@@H]21
bioavailability [4]: 79% | Ki (Mu-type opioid receptor): > 2000 nM | IC50 [5]: 0.8 nM | Ki [6]: > 2000 nM | MRT [7]: 7.9 h | Ki [8]: > 2000 nM | Ki [9]: > 2000 nM | concentration at 0.75 h [10]: 6.5 µM | Ki [11]: > 2000 nM | Ki [12]: > 2000 nM | Kp [13]: 0.21 | bioavailability [14]: 29% | blood plasma ratio [15]: 0.79 | Vd [16]: 2.3 L/kg | IC50 [17]: 0.6 nM | Activity (Canis familiaris [18]): Non-toxic | IC50 [1]: 0.6 nM | MRT [19]: 11 h | IC50 [2]: > 5000 nM | MRT [20]: 5.8 h | Vd [21]: 3.8 L/kg | Cmax [22]: 33 µM | Ki [23]: > 2000 nM | clearance [24]: 8.83 mL/min/kg | Vd [25]: 3.6 L/kg | bioavailability [26]: 40% | MRT [27]: 4.2 h | Activity (Rhesus monkey): Non-toxic | Ki [28]: 0.6 nM | IC50 [29]: > 10000 nM | IC50 [30]: 1.2 nM | Ki [31]: > 2000 nM | Ki (D(1A) dopamine receptor): > 2000 nM | Activity (Canis familiaris [32]): Non-toxic | clearance [33]: 10.7 mL/min/kg | IC50 [34]: 0.8 nM | clearance [35]: 9.17 mL/min/kg | Vd [36]: 2.2 L/kg | Ki [37]: 1120 nM | clearance [38]: 3.67 mL/min/kg | Ki (D(2) dopamine receptor): 3160 nM | Activity (Cynomolgus monkey): Non-toxic | Kp [39]: 0.4 | IC50 [40]: 1140 nM | bioavailability [41]: 70% | Ki [42]: > 2000 nM

CC(C)CC(N(C)C)C1(c2ccc(Cl)cc2)CCC1 (stereo not given)
Activity (Mus musculus): Active
